Results: PubChem BioAssay AID504525 (Broad Institute, 2011)
The source made the active and inactive calls.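 The calls were made as follows: active = fitted dose curve showing toxicity with half-maximal concentration at most ten times the top tested dose; inconclusive = flat curve with 30 to 70% toxicity, or poor fit; inactive = the rest.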

Test: mammalian cell viability loss with fluconazole – NIH-3T3, powder samples, set 7, cytotoxicity control for antifungal drug resistance project, dose response (AID 504525)
Conditions: NIH-3T3 viability with fluconazole, Alamar Blue, 48 h; series mostly up to 26 µM
In short: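 Assay system: NIH 3T3 fibroblast cells, Alamar Blue viability. Amount: 6,000 cells per well. Buffer or medium: Optimem growth medium with 2.5% fetal bovine serum. Probe or stimulus: fluconazole co-treatment at 8 µg/mL final. Compound: dose series up to 26 µM. Times: 48 h compound exposure at 37 °C. Measured by: Alamar Blue fluorescence, Ex 544/Em 590 nm.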

SMILES | outcome
O=C(Cn1c2ccc(F)cc2c2nc3n(c(=O)c21)CCS3)N1CCC(F)(F)CC1 | inactive
COC(=O)Cn1nc(C2CC2)c2ccccc21 | inactive
COC(=O)Cn1nc(-c2cccc(OC)c2)c2ccccc21 | inactive
COC(=O)Cn1nc(-c2cscn2)c2ccccc21 | inactive
COC(=O)Cn1nc(-c2cccc(F)c2)c2ccccc21 | inactive
